The text below walks through data of PubChem BioAssay.

Assay [1] is described as follows: inhibitors of TNFa-induced NFkB p65 translocation, primary screen, imaging, HUVEC, MLSMR starter and 10KST1 sets (AID 438;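 active = inhibition above 20% together with a positive visual image hit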;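 note: compound added about 3h40 before a 20 min TNFalpha stimulation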;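 for inhibition: signal is the nuclear over cytoplasmic p65 intensity ratio per well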). Particulars: HUVEC TNFa-induced p65 nuclear translocation; cell count: measured here: nuclei count (cytotoxicity indicator), at 2.08 µM; inhibition: at 2 µM, stronger effect = higher value, 0% TNFa-plus-vehicle, 100% no-TNFa wells.
A short description of assay [2]: reduction of polyQ htt aggregates in cells – imaging, exon1htt(103Q)mCFP cells, high-content imaging, primary screen (AID 483;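 active = visual image review flags a hit and inhibition of aggregation exceeds 20%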;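 note: compound exposure lasted 3 days before fixation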;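 for nuclei count: percent of the per-plate median nuclei count of sample wells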). The settings on record: exon1htt(103Q)mCFP cell line, aggregate imaging, at 2 µM; inhibition of aggregation: stronger effect = higher value; nuclei count: measured here: cell count, toxicity.
Assay [3] in a line: endothelial E-selectin expression blockers – imaging, HUVEC, immunofluorescence, MLSMR starter and 10KST1 sets, primary screen (AID 487).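 For inhibition: signal is fraction of cell area covered by stained E-selectin grains.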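 For nuclei count: 100% = median nuclei count of all wells on the same plate.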 The settings on record: HUVEC TNFalpha-induced E-selectin immunofluorescence imaging, at 2 µM; inhibition: stronger effect = higher value; nuclei count: measured here: cell number, toxicity.
Assay [4] deals with Voltage-gated potassium channel subunit beta-2 (Rattus norvegicus) (UniProt P62483). Description: inhibitors of rat Kvbeta2 reductase activity – biochemical, NADPH fluorescence, primary screen (AID 622;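 active = fluorescence slope higher than the sample average by over 3 SD, cut at about -0.22 in these data, passing the limit was not always enough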;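 note: slope of raw intensity against log time taken from 70 to 1610 s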). Particulars: recombinant KvBeta, 4-cyanobenzaldehyde reduction, at 10 µM, stronger effect = higher value.
For assay [5] the target is unchanged. Description: enhancers of rat Kvbeta2 NADPH turnover – biochemical, NADPH fluorescence, primary screen (AID 623;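 active = NADPH fluorescence slope more negative than the mean of all samples by about 3 SD, 99.7% confidence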;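 note: fluorescence intensity change per second fitted from 20 to 320 s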). The settings on record: Recombinant KvBeta, NADPH fluorescence decrease slope, 10 min; at 10 µM; stronger effect = lower value.
The target of assay [6] is Muscarinic acetylcholine receptor M4 (Homo sapiens) (UniProt P08173). Briefly: M4-linked GIRK flux change, two-sided – cell-based, HEK293 M4/GIRK, thallium flux, BTC-AM, M4 allosteric agonist project, primary screen (AID 625;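 active = fluorescence slope after compound addition differing from the mean of all tested samples at 99.7% confidence, mostly higher but some lower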;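 note: thallium influx through GIRK channels coupled to M4 in HEK293 cells with BTC-AM dye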). Particulars: at 10 µM, actives lie on both sides. In short, it runs like this: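 Material – HEK293 cells with M4 receptor and GIRK channels · Buffer or medium – pH 7.3 thallium assay buffer · Doses – one dose, 10 µM final · Timing – cells overnight at 37 °C, BTC-AM loading 1 h, reads 2 min total · Measured by – kinetic fluorescence with BTC-AM dye · Controls – carbachol and DMSO controls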

Assay [7] in a line: blockers of RIG-like receptor reporter activation – cell-based, Sendai virus stimulus, luciferase, 10K MLSCN set, TLR/RLR signaling modifier project, primary screen (AID 602276;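 active = inhibition at or above 50% at 10 µM; inactive = inhibition below 50%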;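 note: firefly luciferase from ISG56 promoter only with Renilla not read in this screen; 0% = Sendai virus plus DMSO and 100% = medium plus DMSO without virus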). The settings on record: HEK293 RL24 IRF3 luciferase reporter, at 10 µM, stronger effect = higher value. For orientation: In a reporter assay the amount or activity of a reporter protein is the signal.
Assay [8] can be described thus: TLR3 IRF3 reporter activation blockers – cell-based, poly I:C stimulus, luciferase, 10K MLSCN set, primary screen (AID 602277;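 active = inhibition of the reporter signal at or above 50%; inactive = inhibition below 50%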). Particulars: HEK293-TLR3 RL24 IRF3 luciferase reporter, at 10 µM, stronger effect = higher value.

Calls of active or inactive are those of the source.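 Rule for the calls, unless noted: active = visually confirmed hit in the image check and inhibition above 20%; inconclusive = visually confirmed hit but inhibition not above 20%; inactive = no visual hit in the image check.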

Sequence of Voltage-gated potassium channel subunit beta-2 (Rattus norvegicus) (P62483 whole entry, looked up): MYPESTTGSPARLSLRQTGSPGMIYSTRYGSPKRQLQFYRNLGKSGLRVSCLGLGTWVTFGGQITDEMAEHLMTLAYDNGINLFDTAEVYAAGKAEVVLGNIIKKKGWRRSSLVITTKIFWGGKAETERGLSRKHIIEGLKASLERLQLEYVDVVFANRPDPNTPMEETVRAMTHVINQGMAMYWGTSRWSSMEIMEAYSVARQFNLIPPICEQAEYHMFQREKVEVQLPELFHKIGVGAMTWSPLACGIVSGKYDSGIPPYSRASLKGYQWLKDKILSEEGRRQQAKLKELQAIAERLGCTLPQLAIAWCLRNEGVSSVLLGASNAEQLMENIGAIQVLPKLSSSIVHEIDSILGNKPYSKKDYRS
Sequence of Muscarinic acetylcholine receptor M4 (Homo sapiens) (P08173 whole entry, looked up): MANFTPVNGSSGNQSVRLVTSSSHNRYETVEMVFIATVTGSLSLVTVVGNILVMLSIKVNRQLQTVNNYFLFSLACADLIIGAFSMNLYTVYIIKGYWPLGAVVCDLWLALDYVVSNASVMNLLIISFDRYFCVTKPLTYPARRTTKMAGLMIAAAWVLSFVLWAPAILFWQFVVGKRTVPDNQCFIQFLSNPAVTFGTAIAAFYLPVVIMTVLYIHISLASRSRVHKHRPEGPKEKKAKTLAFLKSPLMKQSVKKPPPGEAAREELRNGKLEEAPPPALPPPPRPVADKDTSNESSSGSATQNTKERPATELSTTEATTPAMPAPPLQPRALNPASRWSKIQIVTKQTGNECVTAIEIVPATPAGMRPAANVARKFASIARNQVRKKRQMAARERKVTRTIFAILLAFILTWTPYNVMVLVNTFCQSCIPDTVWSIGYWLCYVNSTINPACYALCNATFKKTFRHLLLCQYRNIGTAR

For the compound `COc1cc2[nH]c(=O)n(CCCCCC(=O)NCCCN3CCCC3=O)c(=O)c2cc1OC`, in assay [1], the cell count was 703. The inhibition in assay [1] is -23.7% (inactive); in assay [3] it was -42.1% (inactive); in assay [7] it was 13.3% (inactive); in assay [8], 22.1% (inactive). For the same compound, in assay [2], the inhibition of aggregation was 3.9% (inactive). In addition, the nuclei count in assay [2] turned out to be 102%; in assay [3], 124%. For the same compound, the fluorescence slope was -0.457 (inactive) in assay [4] and 0.0052 (inactive) in assay [6]. In addition, in assay [5], the NADPH fluorescence slope is -7.1e-05 (inactive).

As for `CCOC(=O)c1cc2oc(C)cc2n1CC(=O)OC1CCCCC1`, the cell count in assay [1] was 353. Moreover, the inhibition is 5.3% (inactive) in assay [1], -13.6% (inactive) in assay [3], 1.83% (inactive) in assay [7] and 16.4% (inactive) in assay [8]. For the same compound, the inhibition of aggregation in assay [2] was -10.9% (inactive). The nuclei count is 110% in assay [2] and 102% in assay [3]. For the same compound, the fluorescence slope in assay [4] is -0.584 (inactive); in assay [6] it was 0.00678 (inactive). Besides, the NADPH fluorescence slope in assay [5] is -2.1e-06 (inactive).

Regarding `COc1cccc(-c2noc(CCC(=O)NC3CCCCC3)n2)c1`, in assay [1], the cell count was 433. The inhibition in assay [1] is -12.7% (inactive); in assay [3], -39.4% (inactive); in assay [7], 11% (inactive); in assay [8], 15.2% (inactive). Besides, in assay [2], the inhibition of aggregation was -6.8% (inactive). In addition, the nuclei count in assay [2] came out at 112%; in assay [3], 108%. The results for the fluorescence slope in assay [4] and in assay [6] were -0.461 (inactive) and 0.00539 (inactive), respectively. Further, in assay [5], the NADPH fluorescence slope is -4.1e-05 (inactive).

Consider `COc1cccc2cc(C(=O)N3CCc4ccccc43)c(=O)oc12`, for which, in assay [1], the cell count stood at 274. Also, the inhibition in assay [1] is 4.3% (inactive); in assay [3] it was 18.4% (inactive); in assay [7], 8.43% (inactive); in assay [8] it was 21% (inactive). Besides, in assay [2], the inhibition of aggregation was -4.2% (inactive). Moreover, the nuclei count in assay [2] was determined as 106%; in assay [3] it was 99%. Besides, the fluorescence slope was -0.466 (inactive) in assay [4] and 0.00512 (inactive) in assay [6]. Further, the NADPH fluorescence slope in assay [5] was -5.5e-06 (inactive).

Turning to `C=C(C)CSc1nnc(-c2cccc(S(=O)(=O)N(C)C)c2)n1-c1cc(OC)ccc1OC`, the cell count in assay [1] came to 712. The inhibition in assay [1] is -12.2% (inactive); in assay [3], -12.6% (inactive); in assay [7], 18.8% (inactive); in assay [8] it was 34.6% (inactive). Moreover, in assay [2], the inhibition of aggregation was 31.2% (active). The figures for the nuclei count in assay [2] and in assay [3] were 123% and 107%, respectively. The fluorescence slope was -0.576 (inactive) in assay [4] and 0.00586 (inactive) in assay [6]. For the same compound, in assay [5], the NADPH fluorescence slope was 4e-05 (inactive).

`CN1CCCC(OC(=O)COc2ccc(Br)cc2)C1` (centres undefined): the cell count in assay [1] was determined as 430. In addition, the inhibition was -3.5% (inactive) in assay [1], -63.5% (inactive) in assay [3], -9.52% (inactive) in assay [7] and -1.12% (inactive) in assay [8]. For the same compound, the inhibition of aggregation in assay [2] is 2.1% (inactive). The results for the nuclei count in assay [2] and in assay [3] were 97% and 87.2%, respectively. For the same compound, the results for the fluorescence slope in assay [4] and in assay [6] were -0.489 (inactive) and 0.0054 (inactive), respectively. In addition, in assay [5], the NADPH fluorescence slope is 0.000124 (inactive).

Take `COC(=O)c1ccccc1NC(=O)c1noc2c1CC(C(C)(C)C)CC2` (centres undefined): the cell count in assay [1] came out at 216. The inhibition in assay [1] is 4.9% (inactive); in assay [3], -31.4% (inactive); in assay [7], 8.65% (inactive); in assay [8], 4.53% (inactive). Besides, in assay [2], the inhibition of aggregation was 0.9% (inactive). The nuclei count was 104% in assay [2] and 116% in assay [3]. Also, the figures for the fluorescence slope in assay [4] and in assay [6] were -0.559 (inactive) and 0.00974 (inactive), respectively. Further, the NADPH fluorescence slope in assay [5] is -3.2e-05 (inactive).

As to `CCS(=O)(=O)N1CCC(C(=O)NC2CCCCC2)CC1`, the cell count in assay [1] was determined as 572. In addition, the inhibition is 4.5% (inactive) in assay [1], 15.2% (inactive) in assay [3], 10% (inactive) in assay [7] and 16% (inactive) in assay [8]. The inhibition of aggregation in assay [2] was 7.8% (inactive). Also, the nuclei count in assay [2] is 110%; in assay [3] it was 118%. In addition, the fluorescence slope in assay [4] was -0.483 (inactive); in assay [6] it was 0.00287 (inactive). For the same compound, the NADPH fluorescence slope in assay [5] is -0.000241 (inactive).

Turning to `CCOC(=O)CSc1nnc(CNC(=O)c2ccc(OC)c(OC)c2)n1C`, the cell count in assay [1] worked out at 375. Also, the inhibition was -8.2% (inactive) in assay [1], -73% (inactive) in assay [3], 4.54% (inactive) in assay [7] and 21.4% (inactive) in assay [8]. In addition, the inhibition of aggregation in assay [2] was -1.1% (inactive). The nuclei count is 82% in assay [2] and 128% in assay [3]. The fluorescence slope was -0.578 (inactive) in assay [4] and 0.00863 (inactive) in assay [6]. For the same compound, the NADPH fluorescence slope in assay [5] is -2.7e-05 (inactive).

In general, inhibition refers to the relative decrease from the control value, in per cent.
